ChEMBL document CHEMBL4680238, “Novel octapeptide-DTX prodrugs targeting MMP-7 as effective agents for the treatment of colorectal cancer with lower systemic toxicity” (Eur J Med Chem, 2020)
Residues, ends and D or L forms follow the SMILES beside them. *: point of attachment. X2 = CC(=O)O[C@@]12CO[C@@H]1C[C@H](O)[C@@]1(C)C(=O)[C@H](O)C3=C(C)[C@@H](OC(=O)[C@H](OC(=O)OCc4ccc(N*)cc4)[C@@H](NC(=O)OC(C)(C)C(F)(F)F)c4ccccc4)C[C@@](O)([C@@H](OC(=O)c4cccc(F)c4)[C@H]21)C3(C)C

Tests used:
SW-620 = experiment: Cytotoxicity against human SW-620 cells assessed as reduction in cell viability after 72 hrs by MTT assay; assay type: functional, cell-based; settings: SW-620, 72 h
Procedure, shortened: (§1)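 Cells seeded at 5000/well and precultured 1 day. HCT116 grown in McCoy's 5A + 10% FBS; SW620 and HEK293 in DMEM + 10% FBS; CCD18Co in DMEM + 15% FBS. Compounds from 0.1 M DMSO stocks were tested at 10^-10 to 10^-4 mol/L in sixplicate: HCT116 and HEK293 for 48 h, SW620 and CCD18Co for 72 h, at 37 °C, 5% CO2. MTT (5 mg/mL) added for 4 h, then A570 read; IC50 estimated.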

HCT-116 [1] = experiment: Cytotoxicity against human HCT-116 cells assessed as reduction in cell viability after 48 hrs by MTT assay; assay type: functional, cell-based; settings: HCT-116, 48 h; procedure, shortened: as §1
CCD-18Co = experiment: Cytotoxicity against human CCD-18Co cells assessed as reduction in cell viability after 72 hrs by MTT assay; assay type: cell-based; procedure, shortened: as §1
HEK293 = experiment: Cytotoxicity against HEK293 cells assessed as reduction in cell viability after 48 hrs by MTT assay; assay type: cell-based; settings: Homo sapiens, HEK293, 48 h; procedure, shortened: as §1
[2] = Half life of compound in PBS buffer at pH 7.4 at 50 ug/ml up to 72 hrs by RP-HPLC analysis; assay type: physicochemical; settings: dose 50 µg/ml
[3] = Half life in Sprague-Dawley rat plasma t 50 ug/ml up to 72 hrs by RP-HPLC analysis; assay type: ADME, cell-free; settings: dose 50 µg/ml
HCT-116 [4] = experiment: Antitumour activity against human HCT-116 cells xenografted in ip dosed BALB/c nude mouse assessed as tumour growth inhibition administered once for every 7 days for 14 days; assay type: functional, organism-based; settings: time 14.0 day
Procedure, shortened: (§2)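 Male BALB/c nude mice received s.c. HCT116 cells (2 × 10^6 in 0.2 mL PBS). Once tumours reached 100-200 mm3, mice were randomized into groups of six. Dosing was ip, 0.1 mL/10 g, once every 7 days, in DMSO 0.5%/castor oil 5%/ethanol 5%/saline 89.5%; vehicle controls got solvent. Caliper volume V = L×W²×0.52 read every 2-3 days. Tumours excised and weighed on day 14.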

HCT-116 [5] = experiment: Antitumour activity against human HCT-116 cells xenografted in BALB/c nude mouse assessed as tumour growth inhibition at 11.1 mg/kg, ip administered once for every 7 days for 14 days relative to control; assay type: functional; settings: HCT-116, ip, 336 h, time 14 day, read-out: TGI; procedure, shortened: as §2
HCT-116 [6] = experiment: Antitumour activity against human HCT-116 cells xenografted in BALB/c nude mouse assessed as tumour growth inhibition at 22.2 mg/kg, ip administered once for every 7 days for 14 days relative to control; assay type: functional; settings: HCT-116, ip, 336 h, time 14 day, read-out: TGI; procedure, shortened: as §2
HCT-116 [7] = experiment: Antitumour activity against human HCT-116 cells xenografted in BALB/c nude mouse assessed as tumour growth inhibition at 5.55 mg/kg, ip administered once for every 7 days for 14 days relative to control; assay type: functional; settings: HCT-116, ip, 336 h, time 14 day, read-out: TGI; procedure, shortened: as §2
[8] = Toxicity in BALB/c nude mouse xenografted with human HCT-116 cells assessed as reduction in body weight at 22.2 mg/kg, ip administered once for every 7 days for 14 days relative to control; assay type: organism-based; set-up: scale not given: the % may be the effect or the level left; settings: in vivo, 336 h, time 14 day
Procedure, shortened: (§3)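 HCT116 s.c. xenografts in male BALB/c nude mice, n = 6 per group. Dosing was ip once every 7 days for 2 weeks in DMSO/castor oil/ethanol/saline; vehicle controls got solvent. Body weight recorded every other day or every three days. Weight loss taken at day 14. Mean ± SD.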

[9] = Toxicity in BALB/c nude mouse xenografted with human HCT-116 cells assessed as reduction in body weight at 11.1 mg/kg, ip administered once for every 7 days for 14 days relative to control; assay type: organism-based; set-up: scale not given: the % may be the effect or the level left; settings: in vivo, 336 h, time 14 day; procedure, shortened: as §3
[10] = Toxicity in BALB/c nude mouse xenografted with human HCT-116 cells assessed as reduction in body weight at 5.5 mg/kg, ip administered once for every 7 days for 14 days relative to control; assay type: organism-based; set-up: scale not given: the % may be the effect or the level left; settings: in vivo, 336 h, time 14 day
Procedure, shortened: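 HCT116 cells (2 × 10^6 in 0.2 mL PBS) inoculated subcutaneously into male BALB/c nude mice; at mean tumor volume 100-200 mm3, randomized, six mice per group. Dosed intraperitoneally once every 7 days in DMSO (0.5%)/castor oil (5%)/ethanol (5%)/saline (89.5%), 0.1 mL per 10 g; vehicle controls received solvent. Body weight monitored every other day or three days; mice weighed on day 14.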

[11] = Toxicity in BALB/c nude mouse xenografted with human HCT-116 cells assessed as concentrated nucleus in liver at 11.17 mg/kg, ip administered once for every 7 days for 14 days by H and E staining based assay; assay type: organism-based; settings: in vivo, 336 h, time 14 day
Procedure, shortened: (§4)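 At the end of the 14-day ip xenograft study (HCT116, BALB/c nude), heart and liver were collected from vehicle and molar-equivalent dose groups. Tissues fixed in 10% formalin in PBS and stained with H&E. Liver examined at 400×, heart at 100×.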

[12] = Toxicity in BALB/c nude mouse xenografted with human HCT-116 cells assessed as necrosis in liver at 11.17 mg/kg, ip administered once for every 7 days for 14 days by H and E staining based assay; assay type: organism-based; settings: in vivo, 336 h, time 14 day; procedure, shortened: as §4
[13] = Toxicity in BALB/c nude mouse xenografted with human HCT-116 cells assessed as disordered myocardial fiber in heart at 11.17 mg/kg, ip administered once for every 7 days for 14 days by H and E staining based assay; assay type: organism-based; settings: in vivo, 336 h, time 14 day; procedure, shortened: as §4
[14] = Toxicity in BALB/c nude mouse xenografted with human HCT-116 cells assessed as inflammatory cell invasion in heart at 11.17 mg/kg, ip administered once for every 7 days for 14 days by H and E staining based assay; assay type: organism-based; settings: in vivo, 336 h, time 14 day; procedure, shortened: as §4

## CC[C@H](C)[C@H](NC(=O)CNC(=O)[C@H](CCC(N)=O)NC(=O)[C@@H]1CCCN1C(=O)CNC(C)=O)C(=O)N[C@@H](C)C(=O)N[C@@H](CCSC)C(=O)N[C@@H](CCC(N)=O)C(=O)N[C@@H](CC(C)C)C(=O)Nc1ccc(COC(=O)O[C@@H](C(=O)O[C@H]2C[C@@]3(O)[C@@H](OC(=O)c4cccc(F)c4)[C@@H]4[C@]5(OC(C)=O)CO[C@@H]5C[C@H](O)[C@@]4(C)C(=O)[C@H](O)C(=C2C)C3(C)C)[C@@H](NC(=O)OC(C)(C)C(F)(F)F)c2ccccc2)cc1 (Ac-GPQGIAMQL-X2)
SW-620
  IC50: 6.59 µM
HCT-116 [1]
  IC50: 0.0028 µM
CCD-18Co
  IC50: > 200 µM
HEK293
  IC50: 86.8 µM
[2]
  half-life at 50 ug/ml: > 72 h
[3]
  half-life at 50 ug/ml: 43.8 h
HCT-116 [4]
  TGI: Dose-dependent effect
HCT-116 [5]
  inhibition in vivo at 11.1 mg/kg: 35.2%
HCT-116 [6]
  inhibition in vivo at 22.2 mg/kg: 46.3%
HCT-116 [7]
  inhibition in vivo at 5.55 mg/kg: 30.5%
[8]
  Activity: 8.7%
[9]
  Activity: 8.5%
[10]
  Activity: 4.6%
[11]
  Activity: Non-Toxic
[12]
  Activity: Non-Toxic
[13]
  Activity: Non-Toxic
[14]
  Activity: Non-Toxic
